The target in assay [1] is T1, 5-hydroxytryptamine receptor 1A (Homo sapiens, UniProt P08908).
T1 sequence (P08908 whole entry): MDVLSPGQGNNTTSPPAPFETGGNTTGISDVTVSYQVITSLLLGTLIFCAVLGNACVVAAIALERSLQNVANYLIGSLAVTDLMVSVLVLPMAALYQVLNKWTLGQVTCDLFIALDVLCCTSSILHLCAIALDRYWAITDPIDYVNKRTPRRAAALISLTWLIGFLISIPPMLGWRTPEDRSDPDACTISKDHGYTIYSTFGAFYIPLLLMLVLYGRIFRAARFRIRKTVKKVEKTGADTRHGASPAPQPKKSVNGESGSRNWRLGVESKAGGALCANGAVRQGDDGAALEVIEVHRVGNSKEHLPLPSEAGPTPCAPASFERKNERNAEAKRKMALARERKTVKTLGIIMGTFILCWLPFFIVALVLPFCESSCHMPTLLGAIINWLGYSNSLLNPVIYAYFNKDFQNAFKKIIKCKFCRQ
As to the kind of experiment: Displacement of [3H]8-OH-DPAT from human recombinant 5-HT1A receptor expressed in HeLa cells after 30 mins by liquid scintillation counting. The class given is cell-based. In a few lines:
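HeLa cells stably carrying genomic clone G-21 were grown in DMEM with 10% FCS, then lysed in Tris/EDTA pH 7.4. Membranes (80–90 µg protein) were incubated in 50 mM Tris, 2.5 mM MgCl2, 10 µM pargyline, pH 7.4, with 1 nM [3H]8-OH-DPAT and competitor (1 pM–1 µM) for 30 min at 30 °C, in triplicate. Nonspecific binding with 10 µM 5-HT. pKi from 2–3 experiments.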
(In general: Loss of bound radioactivity is the signal in a displacement assay; it reports binding, not function.)

Assay [2] concerns the target T2, 5-hydroxytryptamine receptor 1A (Homo sapiens) (UniProt P08908).
T2 sequence (whole entry): T1 sequence (P08908 whole entry)
As to the kind of experiment: Agonist activity at human recombinant 5-HT1A receptor expressed in HeLa cells after 30 mins by [35S]GTPgammaS binding assay relative to control. It counts as functional, cell-based. In a few lines:
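HeLa membranes (50–70 µg protein) in 20 mM HEPES, 3 mM MgSO4, 120 mM NaCl, pH 7.4, preincubated 20 min at 30 °C with 30 µM GDP and drug (0.01 nM–10 µM), then 200 pM [35S]GTPγS added for 30 min at 30 °C. Nonspecific binding with 10 µM GTPγS. Filtration and scintillation counting. Data expressed as % increase over basal, 8-OH-DPAT maximum = 100%. Emax and pD2 derived.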
Background: Binding of GTPγS marks nucleotide exchange on a G protein.

Assay [3] concerns the target T2, 5-hydroxytryptamine receptor 1A (Homo sapiens). As to the kind of experiment: Agonist activity at human recombinant 5-HT1A receptor expressed in HeLa cells after 30 mins by [35S]GTPgammaS binding assay. The class given is functional, cell-based. The method, boiled down:
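HeLa membranes expressing human 5-HT1A (50–70 µg protein) in 20 mM HEPES, 3 mM MgSO4, 120 mM NaCl pH 7.4 with 30 µM GDP; test drug 0.01 nM–10 µM, 20 min at 30 °C, then 200 pM [35S]GTPγS for 30 min at 30 °C. Nonspecific with 10 µM GTPγS; filtration and scintillation counting. Emax as % of maximal 8-OH-DPAT stimulation; pD2 = −log EC50.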

The target of assay [4] is T3, Alpha-1D adrenergic receptor (Homo sapiens, UniProt P25100).
T3 sequence (P25100 whole entry): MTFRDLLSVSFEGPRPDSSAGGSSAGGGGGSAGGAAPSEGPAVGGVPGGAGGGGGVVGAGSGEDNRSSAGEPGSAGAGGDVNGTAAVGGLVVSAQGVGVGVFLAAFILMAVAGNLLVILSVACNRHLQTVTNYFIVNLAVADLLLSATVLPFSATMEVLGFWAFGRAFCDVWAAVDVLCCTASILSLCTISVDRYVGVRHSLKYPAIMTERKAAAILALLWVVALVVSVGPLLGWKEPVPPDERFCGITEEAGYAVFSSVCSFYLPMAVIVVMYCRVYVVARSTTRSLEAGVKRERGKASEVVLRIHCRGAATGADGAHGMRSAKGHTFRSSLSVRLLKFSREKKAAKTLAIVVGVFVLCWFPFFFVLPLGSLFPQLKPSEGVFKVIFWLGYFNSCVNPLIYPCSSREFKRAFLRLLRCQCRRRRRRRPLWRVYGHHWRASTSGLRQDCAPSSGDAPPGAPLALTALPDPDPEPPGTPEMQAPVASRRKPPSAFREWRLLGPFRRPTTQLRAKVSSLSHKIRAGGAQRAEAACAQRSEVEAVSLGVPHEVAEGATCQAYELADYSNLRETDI
Description: Displacement of [3H]prazosin from human recombinant alpha1D adrenoceptor expressed in CHO cells after 30 mins by liquid scintillation counting. It counts as cell-based. The method, boiled down:
(§1)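 CHO cells were stably transfected by electroporation with each human α1 subtype. Membranes (70 µg protein) were incubated in 50 mM Tris pH 7.4 with 0.1–0.4 nM [3H]prazosin and competitor (1 pM–1 µM) for 30 min at 25 °C. Nonspecific binding with 10 µM tamsulosin. Filtration and scintillation counting. pKi from 2–3 experiments in duplicate.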

Assay [5] deals with T4, Alpha-1B adrenergic receptor (Homo sapiens, UniProt P35368).
T4 sequence (P35368 whole entry): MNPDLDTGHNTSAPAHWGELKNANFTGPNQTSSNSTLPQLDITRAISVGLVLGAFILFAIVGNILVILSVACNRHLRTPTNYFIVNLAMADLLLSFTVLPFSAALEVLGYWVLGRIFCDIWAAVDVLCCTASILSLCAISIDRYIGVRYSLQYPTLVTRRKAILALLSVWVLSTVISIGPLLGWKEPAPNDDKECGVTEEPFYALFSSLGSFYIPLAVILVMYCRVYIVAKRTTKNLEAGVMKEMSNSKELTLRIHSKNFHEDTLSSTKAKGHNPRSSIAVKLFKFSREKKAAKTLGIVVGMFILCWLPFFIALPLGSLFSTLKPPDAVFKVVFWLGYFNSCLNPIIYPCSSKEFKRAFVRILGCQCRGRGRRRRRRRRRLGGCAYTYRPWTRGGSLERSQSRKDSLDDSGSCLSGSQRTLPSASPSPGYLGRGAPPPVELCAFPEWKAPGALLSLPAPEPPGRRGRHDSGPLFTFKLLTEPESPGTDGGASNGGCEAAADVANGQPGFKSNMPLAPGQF
Description: Displacement of [3H]prazosin from human recombinant alpha1B adrenoceptor expressed in CHO cells after 30 mins by liquid scintillation counting. It counts as cell-based. In a few lines: as §1

Broadly, the Ki is a measure of affinity in units of concentration, obtained from inhibition or displacement. The Emax is the greatest response seen or fitted, relative to the assay's reference.

As to `COc1ccccc1N1CCN(CC2COC3(CC[S+]([O-])CC3)O2)CC1` (stereo not given), the Ki in assay [1] is 117 nM; in assay [4], 42.7 nM; in assay [5], 479 nM. The Emax in assay [2] worked out at 139%. Besides, the pD2 in assay [3] stood at 8.13.

(Values after ChEMBL document CHEMBL3351355, “Structure-affinity/activity relationships of 1,4-dioxa-spiro[4.5]decane based ligands at α1 and 5-HT1A receptors” (Eur J Med Chem, 2014).)
